# Data from ChEMBL document CHEMBL3745705, “Discovery of Oral VEGFR-2 Inhibitors with Prolonged Ocular Retention That Are Efficacious in Models of Wet Age-Related Macular Degeneration” (J Med Chem, 2015).
# Tests used:
# [1] = Aqueous solubility of the compound at pH 6.8; conditions: aqueous medium
# Mus musculus [2] = organism: Mus musculus; assay: animal or person; conditions: C57BL/6, po, read-out: INH
# [3] = target: Voltage-gated inwardly rectifying potassium channel KCNH2 (Homo sapiens, UniProt Q12809); assay: Inhibition of human ERG channel by automated Q-patch assay
# Mus musculus [4] = assay: Antiangiogenic activity in po dosed C57BL/6 mouse laser-induced choroidal neovascularization assessed as inhibition of neovascular lesion formation administered qd for 6 days measured on day 7 by microscopic analysis; format: functional; conditions: C57BL/6, po
# Rattus norvegicus [5] = assay: Antiangiogenic activity in po dosed Brown Norway rat laser-induced choroidal neovascularization model assessed as inhibition of neovascular lesion formation administered qd for 14 days by microscopic analysis; format: functional; conditions: 336 h
# Outline: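 Male Brown Norway rats, about 12 weeks old, dosed by oral gavage starting about 1 h before laser. Lesions were made under ketamine/xylazine i.p. (40–80 / 5–10 mg/kg) with 532 nm laser pulses (30 ms, 190 mW, 200 µm spot), about 4 lesions per eye and 10 rats per group. Vessels were labelled with i.v. 2,000 kD FITC dextran, eyes fixed in 4% paraformaldehyde, and CNV area measured blinded.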
# Plasma [6] = assay: Dose normalized AUC (0 to 24 hrs) in Brown Norway rat plasma at 2 mg/kg, po; format: ADME, organism-based; conditions: in vivo
# [7] = Dose normalized AUC (0 to 24 hrs) in Brown Norway rat retina at 2 mg/kg, po; format: ADME, organism-based; conditions: in vivo
# [8] = Dose normalized AUC (0 to 24 hrs) in Brown Norway rat posteior eye cup at 2 mg/kg, po; format: ADME, organism-based; conditions: in vivo
# Plasma [9] = assay: Dose normalized Cmax in Brown Norway rat plasma at 2 mg/kg, po; format: ADME, organism-based; conditions: in vivo
# Outline: (§1)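 Single oral dose to three-month-old Brown Norway rats as a suspension in 0.5% MC/0.1% tween 80, WFI. Retina, posterior eye cup (RPE/choroid/sclera) and plasma collected from 2 rats per time point up to 144 h. Tissues homogenized, plasma proteins precipitated, drug quantified by LC-MS/MS.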
# [10] = Dose normalized Cmax in Brown Norway rat retina at 2 mg/kg, po; format: ADME, organism-based; conditions: in vivo; outline: as §1
# [11] = Dose normalized Cmax in Brown Norway rat posteior eye cup at 2 mg/kg, po; format: ADME, organism-based; conditions: in vivo; outline: as §1
# Plasma [12] = assay: Dose normalized plasma concentration in Brown Norway rat plasma at 2 mg/kg, po measured at 24 hrs by LC-MS/MS analysis; format: ADME, organism-based; conditions: in vivo; outline: as §1
# [13] = Dose normalized drug uptake in Brown Norway rat retina at 2 mg/kg, po by LC-MS/MS analysis; format: ADME, organism-based; conditions: in vivo; outline: as §1
# Rattus norvegicus [14] = assay: AUC (0 to 8 hrs) in Brown Norway rat at 3 mg/kg, po by LC-MS/MS analysis; format: ADME, organism-based; design: dose 3 mg/kg, time < 8 hr, route oral; conditions: in vivo
# [15] = Volume of distribution at steady state in Brown Norway rat at 3 mg/kg, po or 1 mg/kg, iv by LC-MS/MS analysis; format: ADME, organism-based; conditions: in vivo, read-out: Vdss
# [16] = Half life in Brown Norway rat at 3 mg/kg, po or 1 mg/kg, iv by LC-MS/MS analysis; format: ADME, organism-based; conditions: in vivo
# [17] = Cmax in Brown Norway rat at 3 mg/kg, po or 1 mg/kg, iv by LC-MS/MS analysis; format: ADME, organism-based; conditions: in vivo
# Rattus norvegicus [18] = assay: Oral bioavailability in Brown Norway rat at 3 mg/kg by LC-MS/MS analysis; format: ADME, organism-based; conditions: in vivo
# [19] = Drug uptake in Brown Norway rat posteior eye cup at 2 mg/kg, po; format: ADME, organism-based; conditions: in vivo; outline: as §1
# Plasma [20] = assay: Dose normalized AUC (0 to 24 hrs) in Brown Norway rat plasma at 6 mg/kg, po; format: ADME, organism-based; conditions: in vivo
# [21] = Dose normalized AUC (0 to 24 hrs) in Brown Norway rat retina at 6 mg/kg, po; format: ADME, organism-based; conditions: in vivo
# [22] = Dose normalized AUC (0 to 24 hrs) in Brown Norway rat posteior eye cup at 6 mg/kg, po; format: ADME, organism-based; conditions: in vivo
# Plasma [23] = assay: Dose normalized Cmax in Brown Norway rat plasma at 6 mg/kg, po; format: ADME, organism-based; conditions: in vivo
# [24] = Dose normalized Cmax in Brown Norway rat retina at 6 mg/kg, po; format: ADME, organism-based; conditions: in vivo
# [25] = Dose normalized Cmax in Brown Norway rat posteior eye cup at 6 mg/kg, po; format: ADME, organism-based; conditions: in vivo
# Plasma [26] = assay: Dose normalized plasma concentration in Brown Norway rat plasma at 6 mg/kg, po measured at 24 hrs by LC-MS/MS analysis; format: ADME, organism-based; conditions: in vivo
# [27] = Dose normalized drug uptake in Brown Norway rat retina at 6 mg/kg, po by LC-MS/MS analysis; format: ADME, organism-based; conditions: in vivo
# Rattus norvegicus [28] = assay: AUC (0 to 8 hrs) in Brown Norway rat at 10 mg/kg, po by LC-MS/MS analysis; format: ADME, organism-based; design: dose 10 mg/kg, time < 8 hr, route oral; conditions: in vivo
# [29] = Volume of distribution at steady state in Brown Norway rat at 10 mg/kg, po or 1 mg/kg, iv by LC-MS/MS analysis; format: ADME, organism-based; conditions: in vivo, read-out: Vdss
# Outline: (§2)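 Brown Norway rats dosed i.v. at 1 mg/kg (n = 2; NMP/PG/cremophorEL/PBS or NMP/PEG 300/WFI vehicle) or p.o. at 3 or 10 mg/kg (n = 3; 0.5% MC/0.1% tween 80, WFI). Clearance, Vdss, t1/2, Cmax, AUC 0-8h and oral bioavailability calculated from plasma levels.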
# [30] = Half life in Brown Norway rat at 10 mg/kg, po or 1 mg/kg, iv by LC-MS/MS analysis; format: ADME, organism-based; conditions: in vivo; outline: as §2
# [31] = Cmax in Brown Norway rat at 10 mg/kg, po or 1 mg/kg, iv by LC-MS/MS analysis; format: ADME, organism-based; conditions: in vivo; outline: as §2
# Rattus norvegicus [32] = assay: Oral bioavailability in Brown Norway rat at 10 mg/kg by LC-MS/MS analysis; format: ADME, organism-based; conditions: in vivo; outline: as §2
# [33] = Dose normalized drug uptake in Brown Norway rat posteior eye cup at 6 mg/kg, po; format: ADME, organism-based; conditions: in vivo
# Voltage-gated inwardly rectifying potassium channel KCNH2, sequence (Q12809 whole entry): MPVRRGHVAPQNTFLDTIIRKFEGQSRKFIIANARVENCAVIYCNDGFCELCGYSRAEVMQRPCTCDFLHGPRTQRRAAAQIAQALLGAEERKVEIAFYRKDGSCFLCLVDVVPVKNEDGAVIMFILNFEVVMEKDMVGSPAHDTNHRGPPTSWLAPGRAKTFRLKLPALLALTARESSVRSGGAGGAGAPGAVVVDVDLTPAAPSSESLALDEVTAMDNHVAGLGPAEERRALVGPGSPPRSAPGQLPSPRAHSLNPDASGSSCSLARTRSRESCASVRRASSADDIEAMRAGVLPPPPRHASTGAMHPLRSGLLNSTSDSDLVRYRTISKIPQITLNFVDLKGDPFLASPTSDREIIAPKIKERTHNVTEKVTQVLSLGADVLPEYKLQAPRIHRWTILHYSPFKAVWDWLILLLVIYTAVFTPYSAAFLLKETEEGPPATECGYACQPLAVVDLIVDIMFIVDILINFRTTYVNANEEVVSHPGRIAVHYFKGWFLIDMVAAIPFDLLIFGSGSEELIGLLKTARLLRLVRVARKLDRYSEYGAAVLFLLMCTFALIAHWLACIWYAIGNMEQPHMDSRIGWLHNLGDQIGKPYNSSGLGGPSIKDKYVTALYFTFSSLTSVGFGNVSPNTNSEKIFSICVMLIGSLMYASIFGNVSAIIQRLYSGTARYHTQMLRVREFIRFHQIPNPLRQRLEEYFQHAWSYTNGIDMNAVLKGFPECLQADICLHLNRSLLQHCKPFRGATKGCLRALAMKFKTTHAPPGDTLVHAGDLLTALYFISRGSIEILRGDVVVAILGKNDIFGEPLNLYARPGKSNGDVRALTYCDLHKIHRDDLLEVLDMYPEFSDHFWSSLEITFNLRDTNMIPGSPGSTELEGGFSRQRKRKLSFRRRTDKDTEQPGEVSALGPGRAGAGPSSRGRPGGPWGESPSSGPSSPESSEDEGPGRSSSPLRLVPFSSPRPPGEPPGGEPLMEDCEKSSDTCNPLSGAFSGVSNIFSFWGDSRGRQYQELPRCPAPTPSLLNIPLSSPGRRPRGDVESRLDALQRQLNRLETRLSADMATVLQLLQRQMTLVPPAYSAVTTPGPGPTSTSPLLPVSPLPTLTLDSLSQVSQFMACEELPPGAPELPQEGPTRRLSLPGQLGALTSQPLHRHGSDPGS
structure (smiles),measurement,setting,value
CC(C)(C)c1cc(NC(=O)n2ccc3cc(Oc4ncnc5c4CNC5)ccc32)no1,solubility,[1],20 µM
same,inhibition in vivo at 10 mg/kg,Mus musculus [2],83%
CCN1CCc2c(ncnc2Oc2ccc3c(ccn3C(=O)Nc3cccc(C(F)(F)F)c3)c2)C1,solubility,[1],< 5 µM
same,inhibition in vivo at 10 mg/kg,Mus musculus [2],81%
CC(C)c1cc(NC(=O)n2ccc3cc(Oc4ncnc5c4CCNC5)ccc32)n[nH]1,solubility,[1],833 µM
same,inhibition in vivo at 10 mg/kg,Mus musculus [2],0%
CC(=O)N1CCc2c(ncnc2Oc2ccc3c(ccn3C(=O)Nc3cccc(C(F)(F)F)c3)c2)C1,inhibition in vivo at 10 mg/kg,Mus musculus [2],0%
O=C(Nc1cc(C2CC2)on1)n1ccc2cc(Oc3ncnc4c3CNC4)ccc21,solubility,[1],110 µM
same,IC50,[3],> 30 µM
same,ED50,Mus musculus [4],1.8 mg/kg
same,ED90,Mus musculus [4],4.8 mg/kg
same,ED50,Rattus norvegicus [5],0.7 mg/kg
same,ED90,Rattus norvegicus [5],2.7 mg/kg
same,AUC/dose,Plasma [6],15014 nM·h/mg/kg
same,AUC/dose,[7],2692 nM·h/mg/kg
same,AUC/dose,[8],92954 nM·h/mg/kg
same,Cmax/dose,Plasma [9],3225 nM/mg/kg
same,Cmax/dose,[10],337 nM/mg/kg
same,Cmax/dose,[11],5293 nM/mg/kg
same,Cp/dose,Plasma [12],6 nM/mg/kg
same,Druguptake/dose,[13],65 nM/mg/kg
same,AUC,Rattus norvegicus [14],29.4 µM·h
same,Vd,[15],0.5 L/kg
same,half-life,[16],1.2 h
same,Cmax,[17],11 µM
same,F,Rattus norvegicus [18],100%
same,Druguptake/dose,[19],3344 nM/mg/kg
same,inhibition in vivo at 10 mg/kg,Mus musculus [2],98%
C[C@@H]1NCc2ncnc(Oc3ccc4c(ccn4C(=O)Nc4cc(C(C)(C)C)on4)c3)c21,inhibition in vivo at 10 mg/kg,Mus musculus [2],33%
CNCc1cc(Oc2ccc3c(ccn3C(=O)Nc3ccc(F)c(C(F)(F)F)c3)c2)ncn1,inhibition in vivo at 10 mg/kg,Mus musculus [2],92%
CC(C)(C)c1cc(NC(=O)n2ccc3cc(Oc4ncnc5c4CCNC5)ccc32)no1,solubility,[1],167 µM
same,IC50,[3],7 µM
same,inhibition in vivo at 10 mg/kg,Mus musculus [2],83%
C[C@@H]1Cc2c(ncnc2Oc2ccc3c(ccn3C(=O)Nc3cc(C4(C)CC4)[nH]n3)c2)CN1,inhibition in vivo at 10 mg/kg,Mus musculus [2],48%
O=C(Nc1cccc(C(F)(F)F)c1)n1ccc2cc(Oc3ncnc4c3CNCC4)ccc21,inhibition in vivo at 10 mg/kg,Mus musculus [2],0%
Nc1cc(Oc2ccc3c(ccn3C(=O)Nc3cccc(C(F)(F)F)c3)c2)ncn1,solubility,[1],< 5 µM
same,inhibition in vivo at 10 mg/kg,Mus musculus [2],44%
CC1(c2cc(NC(=O)n3ccc4cc(Oc5ncnc6c5CNC6)ccc43)no2)CC1,inhibition in vivo at 10 mg/kg,Mus musculus [2],90%
CC1(c2cc(NC(=O)n3ccc4cc(Oc5ncnc6c5CCNC6)ccc43)n[nH]2)CC1,solubility,[1],252 µM
same,ED50,Mus musculus [4],7.8 mg/kg
same,ED90,Mus musculus [4],25.3 mg/kg
same,ED50,Rattus norvegicus [5],2.7 mg/kg
same,ED90,Rattus norvegicus [5],13.6 mg/kg
same,AUC/dose,Plasma [20],166 nM·h/mg/kg
same,AUC/dose,[21],310 nM·h/mg/kg
same,AUC/dose,[22],2386 nM·h/mg/kg
same,Cmax/dose,Plasma [23],33 nM/mg/kg
same,Cmax/dose,[24],15 nM/mg/kg
same,Cmax/dose,[25],110 nM/mg/kg
same,Cp/dose,Plasma [26],0.7 nM/mg/kg
same,Druguptake/dose,[27],13 nM/mg/kg
same,AUC,Rattus norvegicus [28],1.12 µM·h
same,Vd,[29],22 L/kg
same,half-life,[30],2.7 h
same,Cmax,[31],0.505 µM
same,F,Rattus norvegicus [32],51%
same,Druguptake/dose,[33],102 nM/mg/kg
same,inhibition in vivo at 10 mg/kg,Mus musculus [2],64%
O=C(Nc1cccc(C(F)(F)F)c1)n1ccc2cc(Oc3cc(CO)ncn3)ccc21,inhibition in vivo at 10 mg/kg,Mus musculus [2],45%
